Laboratory results as given in paper PMC6463402 (Current Radiopharmaceuticals, 2019).
pKd: −log10 of the molar value. Read-outs that look alike come from different tables or passages of the source.

Assays:
[1] = Stability in the final formulation; type: physicochemical; settings: 6 h, room temperature
Summary of the method: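 Three samples of the formulated tracer, a filtered ethanol/saline formulation with phosphate and Tween 80, were held at room temperature. Each was analysed at 0, 1, 2, 3, 4, 5 and 6 h by radio-HPLC on C18 with MeCN:H2O 75:25 at 1 mL/min, using UV 215 nm and gamma detectors. Radiochemical purity was taken as the tracer peak area relative to total radioactivity.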

Stability in plasma = type: in vitro ADME, human; settings: 2 h incubation at 37 °C
APPSwe/PS1dE9 mice = test: PET/CT imaging, transgenic mice; type: in vivo; settings: static PET at 30 min, n=3, no statistical significance
Summary of the method: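 Male APPSwe/PS1dE9 transgenic mice (aged 12 months) and male C57BL/6 controls (aged 13 months) under isoflurane received 30-37 MBq i.v. via tail vein. PET/CT images were fused with a brain-template atlas to give regional values. In static images, regional SUV was normalised to brain stem (n=3). Transgenic and control regions were compared by Student's t-test, α=0.05.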

[2] = Lipophilicity, n-octanol/phosphate buffer partition coefficient; type: physicochemical; settings: n-octanol/phosphate buffer 0.1 mol/L, pH 7.4; mean of two batches in triplicate
[3] = Biodistribution study and non-compartmental pharmacokinetics; type: in vivo, Balb/C mice; settings: i.v.
Summary of the method: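 Thirty healthy male Balb/C mice (10-12 weeks, 28.5±2.0 g) in 6 groups of 5 received 20-40 MBq i.v. via lateral tail vein. Blood was collected and mice were killed at 5, 15, 30, 45, 70 and 180 min. Organs were removed, washed with saline, dried and weighed, and radioactivity was well-counted. Plasma PK parameters came from non-compartmental analysis, reported as mean and standard deviation.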

Aβ plaques = Aβ plaques (Homo sapiens, UniProt P05067); test: In vitro binding assays with Aβ plaques; parameters: species or system 3xTg-AD mice
Chain of Aβ plaques (P05067 672-713): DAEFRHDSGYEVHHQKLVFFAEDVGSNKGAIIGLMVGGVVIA

Protein binding assay = type: in vitro ADME; settings: human plasma, gel filtration
Summary of the method: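 Human plasma (1 mL) with 100 μL radiotracer was incubated at 37 °C for 120 min. At 30, 60 and 120 min, 50 μL was applied to pre-spun G-50 size-exclusion spin columns, left 2 min, and centrifuged 2 min at 3300 rpm, 4 °C. Column (free) and eluate (bound) activity were gamma-counted. The blank used 0.1 M phosphate buffer instead of plasma, at 120 min.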

C57BL/6 mice = test: PET/CT imaging, control healthy mice; type: in vivo; settings: wild-type mice, i.v.
Summary of the method: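 Male C57BL/6 controls (aged 13 months), anaesthetised with 4-5% isoflurane (1-2% maintenance), received 30-37 MBq via lateral tail vein. Dynamic PET ran 120 min, framed 10x2 min, 5x5 min and 5x15 min, with CT at 45 kVp for anatomy. Decay-corrected PET was fused with CT and an MRI mouse brain template holding predefined brain regions of interest.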

Aβ = settings: cited from earlier work
[4] = cited from earlier work
[5] = plasma of healthy Balb/C male mice, NCA
[6] = brain serial sections of 3xTg-AD mice

COc1ccc2cc(CCC[18F])ccc2c1 [[^18F]Amylovis, 2-(3-[^18F]fluoropropyl)-6-methoxynaphthalene]
stability (radiochemical purity) of final formulation [1]: did not significantly change
stability in fresh human plasma (Stability in plasma): not degraded
uptake in cortex, transgenic vs control healthy mice (SUVr to brain stem) (APPSwe/PS1dE9 mice): slightly incremented uptake
log Poct/PBS [2]: 2.46 ± 0.06
bone uptake ([3]; healthy Balb/C mice): relatively high bone uptake
uptake in kidneys and liver ([3]; healthy Balb/C mice): high uptake values
brain uptake (washout/clearance) ([3]; healthy Balb/C mice, 60 min): 0.11±0.03 %ID/g
T1/2 (plasma) [3, 5]: 37 ± 10 min
Vss [3, 5]: 10.3 ± 2.9 mL
Vss/kg [3, 5]: 0.372 ± 0.11 L/kg
pKd (Aβ plaques): 9.80
Bmax (Aβ plaques; [6]): 119.4 nM
fold higher BP than [^11C]PIB (Aβ plaques; [6]): 3 folds
fold higher affinity for Aβ plaques compared with [^11C]PIB (Aβ plaques; [6]): 6 fold
plasma protein binding (PPB) (Protein binding assay): high PPB percentage
time of maximum activity in brain (dynamic PET) (C57BL/6 mice): 2 min

CNc1ccc(/C=C/c2ccc(OCCOCCOCCF)cc2)cc1 [[^18F]Florbetaben, BAY94-9172]
pKd (Aβ; AD brain homogenates ref 60): 7.80
Log P [4]: 2.41 [65]

CNc1ccc(/C=C/c2ccc(OCCOCCOCCF)nc2)cc1 [[^18F]Florbetapir, AV-45]
pKd (Aβ; AD brain homogenates ref 62): 8.43

CNc1ccc(-c2nc3ccc(O)cc3s2)cc1F [[^18F]Flutemetamol, GE-067]
pKd (Aβ; AD brain homogenates ref 59): 8.17
Log P [4]: 1.7 [64]
